Experimental data published in ChEMBL document CHEMBL5724801, “EUbOPEN Chemogenomics Library - Multiplex” (2024).
Values joined by “and” are separate entries in the source; they are usually repeats but may differ in a detail not shown here. Identical values can stand only once.

Test system: HEK-293T
Test: Multiplex assay against HEK293T
Format: toxicity, cell-based
Details: human
Procedure, shortened: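 Tubulin, mitochondrial-mass and membrane-permeability phenotypes are per cents of healthy-nucleus cells. Cells were gated by CellPathfinder machine learning into Hoechst high-intensity objects or normal cells, normal cells into healthy, pyknosed or fragmented nuclei, and pyknosed cells into mitotic or apoptotic. Before that, live cells stained at seeding with Hoechst33342, BioTracker Green Microtubule Cytoskeleton Dye, MitoTracker Red and Annexin V Alexa Fluor 680 were imaged on a CQ1 microscope at 37°C and 5% CO2 after compound addition.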

[1] = 12 h, 1 µM, compound concentration 1 uM
[2] = 12 h, 10 µM, compound concentration 10 uM
[3] = 24 h, 1 µM, compound concentration 1 uM
[4] = 24 h, 10 µM, compound concentration 10 uM
[5] = 48 h, 1 µM, compound concentration 1 uM
[6] = 48 h, 10 µM, compound concentration 10 uM

N#Cc1c(Oc2cccc(OS(=O)(=O)CCCC(F)(F)F)c2)cccc1C(F)(F)F
Population Apoptotic (%) [1]: 35% and 63%
Population Fragmented Nuclei (%) [1]: 4% and 6%
Population Healthy Nuclei (%) [1]: 86% and 75%
Population Hoechst High Intensity Objects (%) [1]: 5% and 11%
Population Membrane Permeable-Phenotype (%) [1]: 0%
Population Mitochondria Different-Phenotype (%) [1]: 46% and 60%
Population Mitotic Cells (%) [1]: 65% and 36%
Population Normal (%) [1]: 94% and 88%
Population Pyknosed Nuclei (%) [1]: 8% and 17%
Population Tubulin-Different-Phenotype (%) [1]: 38% and 28%
Total Cell Count [1]: 490 and 349
Population Apoptotic (%) [2]: 42% and 44%
Population Fragmented Nuclei (%) [2]: 8% and 6%
Population Healthy Nuclei (%) [2]: 65% and 64%
Population Membrane Permeable-Phenotype (%) [2]: 0%
Population Mitochondria Different-Phenotype (%) [2]: 74% and 81%
Population Mitotic Cells (%) [2]: 57% and 55%
Population Normal (%) [2]: 89% and 59%
Population Pyknosed Nuclei (%) [2]: 25% and 28%
Population Tubulin-Different-Phenotype (%) [2]: 65% and 58%
Total Cell Count [2]: 290 and 318
Population Apoptotic (%) [3]: 28% and 60%
Population Fragmented Nuclei (%) [3]: 10% and 8%
Population Healthy Nuclei (%) [3]: 77% and 81%
Population Hoechst High Intensity Objects (%) [3]: 3% and 9%
Population Membrane Permeable-Phenotype (%) [3]: 0%
Population Mitochondria Different-Phenotype (%) [3]: 34% and 48%
Population Mitotic Cells (%) [3]: 71% and 40%
Population Normal (%) [3]: 96% and 90%
Population Pyknosed Nuclei (%) [3]: 12% and 9%
Population Tubulin-Different-Phenotype (%) [3]: 26% and 20%
Total Cell Count [3]: 654 and 412
Population Apoptotic (%) [4]: 43% and 45%
Population Fragmented Nuclei (%) [4]: 9% and 10%
Population Healthy Nuclei (%) [4]: 77% and 61%
Population Membrane Permeable-Phenotype (%) [4]: 0%
Population Mitochondria Different-Phenotype (%) [4]: 66% and 68%
Population Mitotic Cells (%) [4]: 56% and 54%
Population Normal (%) [4]: 86% and 52%
Population Pyknosed Nuclei (%) [4]: 13% and 27%
Population Tubulin-Different-Phenotype (%) [4]: 56% and 41%
Total Cell Count [4]: 338 and 312
Population Apoptotic (%) [5]: 20% and 56%
Population Fragmented Nuclei (%) [5]: 13% and 12%
Population Healthy Nuclei (%) [5]: 81% and 82%
Population Hoechst High Intensity Objects (%) [5]: 1% and 5%
Population Membrane Permeable-Phenotype (%) [5]: 1% and 0%
Population Mitochondria Different-Phenotype (%) [5]: 21% and 23%
Population Mitotic Cells (%) [5]: 79% and 43%
Population Normal (%) [5]: 98% and 94%
Population Pyknosed Nuclei (%) [5]: 5%
Population Tubulin-Different-Phenotype (%) [5]: 15% and 13%
Total Cell Count [5]: 986 and 568
Population Apoptotic (%) [6]: 44% and 58%
Population Fragmented Nuclei (%) [6]: 11%
Population Healthy Nuclei (%) [6]: 78% and 69%
Population Membrane Permeable-Phenotype (%) [6]: 0%
Population Mitochondria Different-Phenotype (%) [6]: 44% and 47%
Population Mitotic Cells (%) [6]: 55% and 41%
Population Normal (%) [6]: 94% and 75%
Population Pyknosed Nuclei (%) [6]: 10% and 18%
Population Tubulin-Different-Phenotype (%) [6]: 29% and 23%
Total Cell Count [6]: 464 and 363

CC(C)(c1ccc(O)cc1)c1ccc(O)cc1 [BISPHENOL A]
Population Apoptotic (%) [1]: 8.05% and 13.14%
Population Fragmented Nuclei (%) [1]: 5.16% and 3.01%
Population Hoechst High Intensity Objects (%) [1]: 0% and 0.6%
Population Membrane Permeable-Phenotype (%) [1]: 0% and 4.17%
Population Mitochondria Different-Phenotype (%) [1]: 34.18% and 33.33%
Population Mitotic Cells (%) [1]: 91.95% and 86.86%
Population Normal (%) [1]: 100% and 99.4%
Population Pyknosed Nuclei (%) [1]: 36.61% and 82.53%
Total Cell Count [1]: 407 and 167
Population Apoptotic (%) [2]: 10.57% and 14.78%
Population Fragmented Nuclei (%) [2]: 4.23% and 2.74%
Population Hoechst High Intensity Objects (%) [2]: 1.19% and 0.68%
Population Membrane Permeable-Phenotype (%) [2]: 0%
Population Mitochondria Different-Phenotype (%) [2]: 37.63% and 18.52%
Population Mitotic Cells (%) [2]: 89.43% and 85.22%
Population Normal (%) [2]: 98.81% and 99.32%
Population Pyknosed Nuclei (%) [2]: 37.16% and 78.77%
Total Cell Count [2]: 335 and 147
Population Apoptotic (%) [3]: 12.93% and 13.39%
Population Fragmented Nuclei (%) [3]: 1.95% and 0.56%
Population Healthy Nuclei (%) [3]: 77.52% and 28.89%
Population Hoechst High Intensity Objects (%) [3]: 0.18% and 0%
Population Membrane Permeable-Phenotype (%) [3]: 1.6% and 1.92%
Population Mitochondria Different-Phenotype (%) [3]: 13.7% and 15.38%
Population Mitotic Cells (%) [3]: 87.07% and 86.61%
Population Normal (%) [3]: 99.82% and 100%
Population Tubulin-Different-Phenotype (%) [3]: 9.82% and 13.46%
Population Apoptotic (%) [4]: 12.5% and 15.52%
Population Fragmented Nuclei (%) [4]: 2.67% and 1.71%
Population Healthy Nuclei (%) [4]: 74.28% and 32%
Population Hoechst High Intensity Objects (%) [4]: 0%
Population Membrane Permeable-Phenotype (%) [4]: 1.11% and 0%
Population Mitochondria Different-Phenotype (%) [4]: 19.11% and 16.07%
Population Mitotic Cells (%) [4]: 87.5% and 84.48%
Population Normal (%) [4]: 100%
Population Pyknosed Nuclei (%) [4]: 23.05% and 66.29%
Total Cell Count [4]: 486 and 175
Population Apoptotic (%) [5]: 8.33% and 18.95%
Population Fragmented Nuclei (%) [5]: 3.14% and 0%
Population Healthy Nuclei (%) [5]: 87.89% and 52.74%
Population Hoechst High Intensity Objects (%) [5]: 0.07% and 0.99%
Population Membrane Permeable-Phenotype (%) [5]: 5.87% and 1.89%
Population Mitotic Cells (%) [5]: 91.67% and 81.05%
Population Normal (%) [5]: 99.93% and 99.01%
Population Fragmented Nuclei (%) [6]: 3.13% and 2.41%
Population Healthy Nuclei (%) [6]: 86.33% and 68.67%
Population Hoechst High Intensity Objects (%) [6]: 0% and 2.35%
Population Membrane Permeable-Phenotype (%) [6]: 4.42% and 1.75%
Population Mitochondria Different-Phenotype (%) [6]: 9.82% and 14.62%
Population Mitotic Cells (%) [6]: 95.65% and 84.72%
Population Normal (%) [6]: 100% and 97.65%
Population Pyknosed Nuclei (%) [6]: 10.54% and 28.92%
